Source: PMC10370593 (Chemical Science, 2023)
“Also recorded” adds a separate entry of the source.

Legend:
Erk2 gene = experiment: Gene silencing by real-time PCR; assay type: cell-based, human; conditions: 72 h, MDA-MB-231, MR50, RT-PCR, mean ± SEM of three
MDA-MB-231 cells [1] = experiment: Cellular uptake by flow cytometry; assay type: cell-based, human; conditions: DY-547 labelled siRNA, MR 50, 1 h incubation
How it was run: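 MDA-MB-231 cells were incubated 1 h with complexes of FAM-labelled lipopeptide (1.25 μM) and DY-547-labelled siRNA (25 nM), MR 50. Complexes were pre-formed by mixing and resting 30 min at room temperature. Uptake was read by flow cytometry in the FITC and PE channels, with single-label complexes used for compensation. Samples were run in duplicate; values are mean ± SEM of two replicates.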

Erk1 gene = experiment: Gene silencing by real-time PCR; assay type: cell-based, human; conditions: mean ± SEM of three
MDA-MB-231 cells [2] = experiment: Uptake studies by ApoTome microscopy; assay type: cell-based, human; conditions: MR 50, 6 h incubation at 37 °C
Notch1 gene = experiment: Gene silencing by real-time PCR; assay type: cell-based, human; conditions: 72 h, MDA-MB-231, MR50 (1.25 μM lipopeptide, 25 nM Notch1 siRNA), RT-PCR, mean ± SEM of three
CD24 gene = experiment: Relative gene expression in Notch1 silenced MDA-MB-231 by real-time PCR; assay type: cell-based, human; conditions: MDA-MB-231, 72 h, RT-PCR; AB36_siRNA MR 50, metformin 200 μM; mean of n = 3
MMP-2 gene = experiment: as above; assay type: cell-based, human; conditions: MDA-MB-231, 72 h, RT-PCR; AB36_siRNA MR 50, metformin 200 μM; mean of n = 3
MDA-MB-231 cells [3] = experiment: MTT cytotoxicity for IC50 and combination index; assay type: cell-based; conditions: Homo sapiens, MDA-MB-231, 72 h
How it was run: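 MTT viability assay in MDA-MB-231 cells at 72 h. The IC50 of the test compound came from a dose range analysed in CompuSyn. For the combination, five test compound doses (200–450 μM) were paired with a fixed dose of lipopeptide–Notch1 siRNA complex. Combination index was derived by the Chou–Talalay method. Data are mean ± SEM, n = 3.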

CD44 gene = experiment: Relative gene expression in Notch1 silenced MDA-MB-231 by real-time PCR; assay type: cell-based, human; conditions: MDA-MB-231, 72 h, RT-PCR; AB36_siRNA MR 50, metformin 200 μM; mean of n = 3
Notch1 protein = experiment: Immunostaining of Notch1 protein; assay type: cell-based, human; conditions: MDA-MB-231, 72 h, MR50, TRITC signal versus untreated vehicle
How it was run: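 MDA-MB-231 cells were seeded at 14000 per well on etched coverslips and left overnight. They were then transfected with unlabelled lipopeptide (1.25 μM) complexed to Notch1-silencing siRNA (25 nM), MR 50, for 72 h. Untreated cells served as vehicle. Notch1 was detected by immunofluorescence.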

trypsin = experiment: Protease stability of lipopeptides; assay type: in vitro ADME; conditions: 0.1 μg trypsin, protocol of ref. 14
HUVEC = experiment: Cellular uptake by flow cytometry; assay type: cell-based, human; conditions: DY-547 labelled siRNA, MR 50, 1 h incubation, hard to transfect primary cells, two replicates
[4] = 48 h, MDA-MB-231, MR50 (1.25 μM lipopeptide, 25 nM Erk1/2 siRNA), RT-PCR

Row | Compound | Knockdown percentage, Erk2 (Erk2 gene) [%] | Knockdown percentage, Erk1 (Erk1 gene; [4]) [%] | Knockdown percentage, Erk1 (Erk1 gene; 72 h, MDA-MB-231, MR50, RT-PCR) [%] | Knockdown percentage, Notch1 (Notch1 gene) [%] | further results
1 | FAM-γAbu-Arg- C^α-Octylgly -Arg-Sar-Arg-Gly-Arg- Lys-N^ε(D-alpha-Tocopherol succinyl)-Arg-Sar-Arg-NH2 [AB18] | 85.9 ± 16.7 | 62.6 ± 12.5 | 89.1 ± 6.3 | 90.8 ± 3.06 | siRNA internalization (ranking among designed lipopeptides) (MDA-MB-231 cells [1]): highest siRNA internalization; also recorded: highest level of siRNA; siRNA internalization relative to HiPerFect_siRNA (MDA-MB-231 cells [1]; two replicates): 1.79 times; cytosolic distribution of siRNA compared with HiPerFect (MDA-MB-231 cells [2]): higher levels of cytosolic distribution of siRNA
2 | FAM-γAbu-Arg-C^α-Octylgly-Arg-Sar-Arg-Gly-Arg-Lys-N^ε(1-Adamantyl)-Arg-Sar-Arg-NH2 [AB29] | 59.8 ± 7.2 | 52.6 ± 10.2 | 58.8 ± 10.9 | 50.5 ± 7.7 | siRNA internalization (ranking among designed lipopeptides) (MDA-MB-231 cells [1]): much lower efficiency; also recorded: lowest amount of siRNA
3 | FAM-γAbu-Arg- Lys-N^ε(1-Pyrenebutyryl)-Arg-Sar-Arg-Gly-Arg- Lys-N^ε(1-Pyrenebutyryl)-Arg-Sar-Arg-NH2 [AB17] | 75.8 ± 5.1 | 67.9 ± 7.6 | 85.9 ± 8.8 | 82.5 ± 5.6 | 
4 | FAM-^γAbu-Arg- Lys-N^ε(stearyl)-Arg-Sar-Arg-Gpn-Arg- Lys-N^ε(stearyl)-Arg-Sar-Arg-NH2 [AB32] | 60.3 ± 3.2 | 51.6 ± 7.4 | 70.6 ± 2.3 | 73.1 ± 2.8 | 
5 | CN(C)C(=N)N=C(N)N [metformin] |  |  |  |  | relative expression of the CD24 gene (CD24 gene): did not show any changes; relative expression of the MMP-2 gene (MMP-2 gene): did not show any changes; IC50 (MDA-MB-231 cells [3]): 374 µM; relative expression of the CD44 gene (CD44 gene): did not show any changes
6 | c[-Arg-^DHis-Arg-^DHis-Arg-Lys{Lys(linoleyl)2}-Arg-^DHis-Arg-^DHis-Arg-Glu-]-Lys(FAM)-NH2 (head to tail) [Peptide 6, reference compound] | 71.6 ± 9.4 | 31.2 ± 2.2 | 78.1 ± 2.0 | 80.9 ± 1.6 | 
7 | PEG9-Arg- C^α-Octylgly -Arg-Sar-Arg-Gly-Arg-Lys- N^ε(D-alpha-Tocopherol succinyl)-Arg-Sar-Arg-NH2 [AB36] |  |  |  |  | Notch1 protein expression by immunofluorescence (Notch1 protein): significantly lowered; time at which degradation by trypsin starts (trypsin): 1 to 3 h; time at which lipopeptide is completely degraded by trypsin (trypsin): 6 h; cellular internalization of siRNA relative to HiPerFect (HUVEC): 1.53 times
